CAL PDZ FP-1: blocks peptide binding to the human CAL PDZ domain. Q9HD26. purified CAL PDZ, TMR-peptide fluorescence polarization, 1 h. inhibition, % at 24.9 µM. 300,000 tested, 0.92% active. AID 602252;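 active means mean inhibition of at least 30% with at least half of replicates also reaching 30%; inconclusive means no clear call, values can overlap the other calls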;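 further: 0% = DMSO neutral control and 100% = excess unlabeled competitor peptide PRC23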
CAL PDZ FP-2: blocks peptide binding to human CAL PDZ domain; 330,000 tested, 0.02% active; purified CAL PDZ, TMR-peptide fluorescence polarization, 1 h; inhibition, % at 20 µM;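 active means highest replicate inhibition of at least 40%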;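 further: plate controls were DMSO neutral control wells for no effect and unlabeled competitor peptide control wells for full effect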
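Material – purified CerCALP PDZ construct · Detection – FP readout, S and P plane fluorescence · Measure – percent inhibition from loss of millipolarization · Controls – unlabelled peptide for full inhibition, DMSO wells as neutral · Probe or stimulus – TMR-labelled reporter peptide T*-PRC34 bound in PDZ groove · Times – 1 h at RT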
miR-122 sensor: inhibitors of miR-122 in Huh7 cells | Huh7 miR-122 Renilla luciferase sensor, 48 h; neutral wells = 0, positive control = 100 | AID 602342 | activation (reporter increase), % at 12.5 µM | 340,000 tested, 0.3% active;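 active means mean replicate activation score at least 90 and every replicate individually at or above 90; inconclusive means only one of the two criteria met; inactive means neither criterion met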;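 further: higher luciferase means less miR-122 activity so hits act as miR-122 inhibitors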
Keap1-Nrf2 PPI: disrupts human Keap1 binding to Nrf2 peptide; Q14145; Keap1 Kelch-Nrf2 peptide fluorescence polarization, 1536-well; inhibition, % at 9.4 µM; 340,000 tested, 0.15% active; AID 504523; in the data active means inhibition above about 12%; inconclusive means no clear call, values can overlap the other calls; inactive means below about 7.3%;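 further: human Keap1 Kelch domain with fluorescein labeled Nrf2 9mer peptide probe; 0% = neutral control wells and 100% = peptide positive control; higher means more block of Keap1 binding to Nrf2 peptide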
Target sequence (Q14145 whole entry, looked up, the tested form may be a part): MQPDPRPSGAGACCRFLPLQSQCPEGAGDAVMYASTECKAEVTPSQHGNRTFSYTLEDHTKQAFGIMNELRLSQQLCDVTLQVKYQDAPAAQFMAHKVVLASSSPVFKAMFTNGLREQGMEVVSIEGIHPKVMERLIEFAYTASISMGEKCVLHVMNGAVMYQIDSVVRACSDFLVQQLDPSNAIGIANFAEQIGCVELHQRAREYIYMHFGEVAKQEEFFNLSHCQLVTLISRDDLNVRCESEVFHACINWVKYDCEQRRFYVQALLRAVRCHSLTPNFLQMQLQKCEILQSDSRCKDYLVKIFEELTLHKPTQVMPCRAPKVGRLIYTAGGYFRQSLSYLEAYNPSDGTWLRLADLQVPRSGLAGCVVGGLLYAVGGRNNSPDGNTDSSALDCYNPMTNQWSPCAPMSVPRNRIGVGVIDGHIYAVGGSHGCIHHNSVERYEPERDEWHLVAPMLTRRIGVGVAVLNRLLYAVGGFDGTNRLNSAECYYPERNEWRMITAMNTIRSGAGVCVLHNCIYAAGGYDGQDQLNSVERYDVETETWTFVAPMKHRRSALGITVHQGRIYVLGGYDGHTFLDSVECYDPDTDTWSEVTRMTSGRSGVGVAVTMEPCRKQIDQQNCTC
LANA DNA inh: KSHV C-LANA DNA binding inhibition. MBP-C-LANA/FAM-LBS DNA binding, fluorescence polarization. AID 504423. 340,000 tested, 0.078% active. inhibition, % at 9 µM;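 active means highest replicate inhibition at or above 60% at 9 µM, even if other replicates fall short; inactive means all replicates below 60% inhibition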;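 further: 0% = neutral control wells and 100% = 4 µM acridine orange control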
Starred values were filed as active, the others as inactive; ? = inconclusive; · = not tested or not shown; ! = not confirmed by another sample; [ ] = another dose, or the depositor's remark. Most compounds without a hit are left out; they make up all but 1.1% or so of the library.

SMILES	CAL PDZ FP-1	CAL PDZ FP-2	miR-122 sensor	Keap1-Nrf2 PPI	LANA DNA inh
Cc1ccc(NC(=O)COc2ccccc2C(=O)NCCc2ccccc2)cc1	72.0*	3.4	12.2	2.1	0.8
CCCN1[C@H](C(=O)N2CCOCC2)[C@@H](CO)[C@@H]2Cn3c(ccc(-c4ccncc4)c3=O)[C@@H]21	·	·	1.1[16.7 µM]	·	·
CCN1[C@@H]2c3ccc(-c4ccccc4OC)c(=O)n3C[C@@H]2[C@@H](CO)[C@@H]1C(=O)NCC1CC1	·	·	-1.6[16.7 µM]	·	·
C[C@@H]1CN([C@@H](C)CO)C(=O)c2cc(C#CC3CCCC3)cnc2O[C@@H]1CN(C)C(=O)c1ccncc1	·	·	-3.2[16.7 µM]	·	·
O=C(O)c1cccc(-n2cccc2/C=C2/NC(=O)N(c3cccc(Cl)c3)C2=O)c1	-6.2	-3.3	·	0.8	18.8
O=C(CN1CCN(c2ccccc2F)CC1)NC(=O)NCc1ccco1	44.1*	0.0	·	-2.3	0.6
CC(NC(=O)CCC(=O)NCc1ccc(F)cc1)c1ccccc1 (configuration not stated)	87.9*	-0.8	-0.2	-3.8	1.6
CCNC(=O)C[C@@H]1CC[C@H]2[C@@H](COc3ccc(NS(C)(=O)=O)cc3C(=O)N2C)O1	·	·	-8.3[16.7 µM]	·	·
CCCN(CC(=O)Nc1cc(C)on1)CC(=O)Nc1ccc(F)c(F)c1F	48.7*	0.3	·	3.5	-0.5
COc1ccc(CN(Cc2ccc(C(=O)O)cc2)C(=S)Nc2ccccc2F)cc1OC	·	-2.6	2.3	-2.3	0.8
Cc1ccc(S(=O)(=O)Nc2ccc(NC(=O)Nc3cccc(C(F)(F)F)c3)cc2)cc1	73.9*	-1.7	·	0.0	-2.5
Cc1c(Br)ccc(NC(=O)CCN2C(=O)C3C4CCC(C4)C3C2=O)c1C (configuration not stated)	32.0*	-0.7	11.9	6.6	2.0
C[C@@H]1CCCCO[C@H](CN(C)C(=O)c2ccncc2)[C@H](C)CN([C@H](C)CO)C(=O)c2cc(NC(=O)C3CCCCC3)ccc2O1	·	·	0.1[16.7 µM]	·	·
Cc1[nH][nH]c(=O)c1N=Nc1ccc(S(N)(=O)=O)cc1	·	·	-2.1	·	·
CC(C)(C)c1ccc(S(=O)(=O)Nc2ccc3c(c2)COC3=O)cc1	3.4	-0.9	36.9	0.8	1.2
Cc1noc(C)c1NC(=O)Nc1ccc2c(c1)C(=O)N([C@@H](C)CO)C[C@@H](C)[C@@H](CN(C)Cc1ccc3c(c1)OCO3)OCCCC[C@@H](C)O2	·	·	-2.4[16.7 µM]	·	·
O=c1c(Br)c(Br)cnn1-c1ccccc1	32.5*	-1.3	·	0.6	1.2
COC(=O)C[C@@H]1CC[C@@H]2[C@H](COc3ccc(NC(=O)Nc4ccc(C)cc4)cc3C(=O)N2C)O1	·	·	7.8[16.7 µM]	·	·
Nc1nnc(N)c2ccccc12	57.2*	-0.6	·	5.7	1.3
O=C(O)CSCC(=O)N(Cc1ccccc1)c1nc(-c2ccccc2)c(-c2ccccc2)s1	44.2*	-1.2	-4.2	1.3	2.7
Cc1ccc(S(=O)(=O)c2cc3ccccc3nc2N)cc1	39.5*	13.5	11.6	-2.5	1.7
COc1ccc(CN2C[C@@H](C)[C@H](OC)CN(C)C(=O)c3ccc(NC(=O)C4CC4)cc3OC[C@H]2C)cc1	·	·	-1.4[16.7 µM]	·	·
COc1ccc(-n2nnc3c(SCC(=O)N4CCCc5ccccc54)ncnc32)cc1	60.1*	14.6	-8.1	2.5	-0.8
Cc1noc(C)c1NC(=O)N(C)C[C@H]1OCCCC[C@H](C)Oc2ccc(NS(=O)(=O)c3c(C)noc3C)cc2C(=O)N([C@@H](C)CO)C[C@@H]1C	·	·	-2.1[16.7 µM]	·	·
C[C@@H](NC(=O)C[C@@H]1C[C@@H]2c3cc(NC(=O)c4ccc5c(c4)OCO5)ccc3O[C@@H]2[C@H](CO)O1)c1ccccc1	·	·	-1.4[16.7 µM]	·	·
SMILES	CAL PDZ FP-1	CAL PDZ FP-2	miR-122 sensor	Keap1-Nrf2 PPI	LANA DNA inh
COc1ccc(S(=O)(=O)N(C)C[C@H]2Oc3ccc(NC(=O)Nc4ccc(C(F)(F)F)cc4)cc3C(=O)N([C@@H](C)CO)C[C@H]2C)cc1	·	·	110.8*[16.7 µM]	·	·
COc1cnc(-c2ccccn2)nc1N(C)C	72.7*	-0.4	10.9	1.2	-3.5
O=S(=O)(NC(=NCc1ccccc1)c1ccc(F)cc1)c1ccc(Cl)cc1	·	0.5	147.9*	-0.5	0.5
CS(=O)(=O)Nc1ccccc1C(=O)NC1CC2CCC1C2 (configuration not stated)	-1.0	-3.2	5.5	1.0	0.1
CSc1ncc(CN2CCN(CC=C(C)C)C(CCO)C2)cn1 (configuration not stated)	-9.1	-1.3	·	-1.9	-0.1
c1ccc(C(c2ccccc2)N2CCN(Cc3nc(-c4cnccn4)no3)CC2)cc1	-8.2	-0.9	-4.1	3.4	-1.3
Cc1ccc(N2C(=O)C3C(C(=O)c4ccccc4)=NN(c4ccccc4)C3C2=O)cc1 (configuration not stated)	-0.5	-0.9	-3.6	-4.9	0.9
C[C@@H]1CN([C@H](C)CO)C(=O)Cc2cc(NC(=O)Nc3ccc4c(c3)OCO4)ccc2O[C@@H]1CN(C)Cc1ccc(Oc2ccccc2)cc1	·	·	-11.6[16.7 µM]	·	·
Cc1ncc(CN2CCN(C3CCCC3)C(CCO)C2)s1 (configuration not stated)	81.6*	-0.1	0.7	1.0	-0.5
C[C@H](CO)N1C[C@H](C)[C@@H](CN(C)C(=O)c2ccc(F)cc2)Oc2ncc(/C=C/c3ccccc3)cc2C1=O	·	·	-10.4[16.7 µM]	·	·
C[C@H]1CN([C@@H](C)CO)C(=O)Cc2cc(NC(=O)CCCCCC(=O)Nc3ccccc3N)ccc2O[C@H]1CN(C)C(=O)Nc1ccc(C(F)(F)F)cc1	·	·	0.0[16.7 µM]	·	·
C[C@@H]1CN([C@H](C)CO)S(=O)(=O)c2ccc(C#CC3(O)CCCC3)cc2O[C@@H]1CN(C)C(=O)c1ccccc1	·	·	1.1[16.7 µM]	·	·
COc1ccc(OCC(O)CNC(=O)c2ccc(Br)cc2)cc1 (configuration not stated)	72.2*	13.3	-2.5	-0.4	0.9
COc1ccccc1NC(=S)NNC(=O)c1ccc(Cl)cc1Cl	48.7*	-1.1	-9.9	-1.7	-0.7
CCCN(CC(=O)Nc1ccccc1C)C(=O)CCCc1c[nH]c2ccccc12	131.5*	0.3	7.0	0.4	-0.7
Cc1ccc(Cl)c(NC(=O)COC(=O)C2CCC2)c1Cl	54.7*	-0.7	·	0.4	1.6
Cn1c(SCC(=O)NNC(=O)c2ccc(Br)cc2)nnc1-c1cccnc1	63.0*	-0.3	·	-1.6	-0.4
COc1ccc(CC(=O)Nc2ccc(-c3csc(C)n3)cc2)cc1	-2.3	-0.5	·	-0.2	0.8
Cn1nnnc1SCC(=O)Nc1nn(-c2ccccc2)nc1C(N)=O	55.4*	-0.2	-8.5	·	0.3
Cc1cc(C)cc(NS(=O)(=O)c2ccc(NC(=S)NC(=O)c3ccc(Br)o3)cc2)c1	·	-1.9	97.5*	4.7	4.5
COc1ccc(NS(=O)(=O)c2ccc3ccccc3c2)c2ncccc12	-1.4	-2.1	104.3*	0.5	1.9
COc1ccc(S(=O)(=O)Nc2cccc3c2O[C@H](CN(C)Cc2ccc4c(c2)OCO4)[C@@H](C)CN([C@H](C)CO)C3=O)cc1	·	·	50.4[16.7 µM]	·	·
O=C(NNS(=O)(=O)c1ccc(F)cc1)C1CC(c2cccnc2)=NO1 (configuration not stated)	74.3*	0.0	-2.9	-5.8	0.3
Cc1noc(C)c1NC(=O)N(C)C[C@H]1Oc2ccc(NC(=O)CCCCCC(=O)Nc3ccccc3N)cc2CC(=O)N([C@@H](C)CO)C[C@@H]1C	·	·	9.1[16.7 µM]	·	·
COc1cc([N+](=O)[O-])cc(/C=N/NC(=O)CSc2ccccn2)c1O	1.2	-2.8	·	-1.3	2.7
C[C@@H]1CN([C@@H](C)CO)S(=O)(=O)c2ccc(C#CC3CC3)cc2O[C@H]1CN(C)C(=O)CC1CC1	·	·	23.9[16.7 µM]	·	·
COc1ccc(-c2c(NC(C)=O)n(C)c3ccccc3c2=O)cc1	45.0*	16.6	0.8	-1.3	0.0

Source: PubChem
